# B2AR ag = activates human beta-2 adrenergic receptor causing internalization; P07550; Am2.2-beta2AR cells, FAP receptor internalization, flow cytometry; response, % (no concentration beside the values); 340,000 compounds, 0.43% hits;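 active means response above a set limit, near 3 SD of response in nonfluorescent compounds, cut at about 42% in these data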
# Target sequence (P07550 whole entry, looked up): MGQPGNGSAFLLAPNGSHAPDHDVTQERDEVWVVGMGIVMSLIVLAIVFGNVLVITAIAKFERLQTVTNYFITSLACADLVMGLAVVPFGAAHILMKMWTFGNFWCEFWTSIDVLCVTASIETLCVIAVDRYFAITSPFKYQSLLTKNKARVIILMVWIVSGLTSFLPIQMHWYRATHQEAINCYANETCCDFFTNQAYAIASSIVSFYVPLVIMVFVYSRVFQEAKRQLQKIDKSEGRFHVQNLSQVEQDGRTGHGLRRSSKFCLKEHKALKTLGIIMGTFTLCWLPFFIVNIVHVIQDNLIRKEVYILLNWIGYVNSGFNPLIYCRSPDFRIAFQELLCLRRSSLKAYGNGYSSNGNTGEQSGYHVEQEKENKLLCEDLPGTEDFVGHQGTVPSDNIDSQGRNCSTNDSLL
# CHOP UPR activ = activators of apoptotic arm of unfolded protein response (CHOP) | CHO-CHOP luciferase reporter, UPR activation, luminescence; percent of tunicamycin response over DMSO baseline | activation, % at 10 µM | 330,000 compounds, 0.34% hits | AID 449763;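 active means at 10 µM dose, activation of 40% or more, normalized to positive control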;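 further: 100% = tunicamycin at 10 µg/mL and 0% = DMSO alone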
#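 System: CHO CHOP reporter cells. Amount: 500 cells per well. Buffer or medium: F12 medium, 10% FBS. Compound dosing: one dose, 10 µM in 0.5% DMSO. Incubation: 6 h compound exposure at 37 °C after overnight seeding. Technique: Steady-Glo luciferase luminescence. Benchmarks: tunicamycin and DMSO controls.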
# CHOP inh = blocks CHOP induction under ER stress; CHO-K1 CHOP-promoter luciferase, tunicamycin-induced, 15-18 h; inhibition, % at 10 µM; 220,000 compounds, 3.8% hits;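 active means compounds that reduced the stress-induced luciferase reporter signal by more than about 70% of percent inhibition, limit read from the data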;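 further: 0% = tunicamycin plus vehicle and 100% = wells without tunicamycin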
# XBP1 UPR activ = adaptive UPR (XBP1) activation | CHO-XBP1 luciferase reporter, IRE1-XBP1 UPR activation, luminescence; percent of tunicamycin response, DMSO as zero | activation, % at 20 µM | 330,000 compounds, 0.33% hits;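 active means versus positive control, 20 µM dose yields 30% or more activation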;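 further: 100% = tunicamycin at 10 µg/mL and 0% = DMSO only wells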
#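 Test system: CHO-XBP1 luciferase reporter cells | Buffer or medium: Serum-containing F12 medium, 10% FBS | Schedule: 6 h compound exposure at 37 °C, 5% CO2 | Detection: Steady-Glo luciferase glow luminescence, 10 min after reagent addition | Read-out basis: Activation, % of tunicamycin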
# Dynein transport = dynein cargo transport inhibition | 220,000 compounds, 0.47% hits | z-score, hits read low | 3617.4 mouse cells, GR-EGFP nuclear translocation imaging; test concentration mostly 20 µM; stimulated with dexamethasone, 1 µM; stronger effect = lower value;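 active means plate z-score of nuclear minus cytoplasmic receptor signal below a set negative limit, without overly bright fluorescence or cell loss, cut at about -3.5 in these data, passing the limit was not always enough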;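 further: z-score of nuclear minus cytoplasmic ring GR-EGFP intensity difference per well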
#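 Buffer or medium: tetracycline-free induction medium containing charcoal-stripped FBS / Reagent: dexamethasone agonist, 1.0 µM final, for 30 min / Technique: automated 10x imaging of fixed Hoechst-stained cells / Times: induction 48 h, compound 1 h, agonist 30 min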
# pCIP destab = compounds decreasing mouse p/CIP protein stability. Q05BA5. F442A p/CIP-EGFP cells, EGFP fluorescence, 16 h. decrease of EGFP signal, % at 10 µM. 290,000 compounds, 0.01% hits. AID 1984;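 active means EGFP signal decrease of at least 30% at 10 µM or well 3 SD below plate mean, unless failing retest; inactive means the rest, including hits failing retest or dose response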
# * marks the source's active call; other numbers are inactive results; . = not tested or not shown. This is one part of a sample in which hits are shown more often than they occur.
SMILES,B2AR ag,CHOP UPR activ,CHOP inh,XBP1 UPR activ,Dynein transport,pCIP destab
O=C(COC(=O)c1cc(Br)c(Br)s1)NCCC1=CCCCC1,-5,2,59,-3,-0.61,-6
Fc1ccc2nc(Nc3nc4c(F)cccc4s3)sc2c1,15,7,66,6,-1.3,14
CC(C)c1ccc(NC(=O)c2snc3ccc(Cl)cc23)cc1,12,6,79*,11,0.38,-1
CCOc1cc(CNCCO)cc(Br)c1OCc1ccccc1Cl,31,-1,85*,6,1.4,-1
COc1cc(C(=O)NC(=S)N2CCCCCC2)cc(OC)c1OC,-2,0,-9,0,1.3,10
CCOC(=O)c1c(NC(=O)COC(=O)Cn2cnc3ccccc32)sc2c1CCC(C)C2 (stereo unspecified),-4,.,72*,.,2.5,9
CCOC(=O)c1c(N=CN(C)C)c2cc([N+](=O)[O-])cnc2n1C,5,0,-18,-2,1.6,-23
Cc1cc(OCC(=O)N[C@@H](Cc2ccccc2)c2nc3ccccc3[nH]2)ccc1Cl,-2,3,72*,3,0.45,4
COCCN(C(=O)Cc1cccs1)C(C(=O)NCc1ccc(OC)cc1)c1ccc(C(C)C)cc1 (stereo unspecified),-6,0,94*,-2,.,-23
O=C1ON=C(c2ccccc2)/C1=C/c1ccc(O)cc1,47*,10,.,7,.,-6
COc1ccc(-c2ccc3oc(-c4ccc(OC)cc4)c(C#CC4(O)CCCCC4)c3c2)cc1,4,0,.,-2,.,.
CCOC(=O)c1ccc(N2C(=O)CC(N3CCC(Nc4ccc(F)cc4)CC3)C2=O)cc1 (stereo unspecified),1,0,84*,-1,-0.65,-1
Cc1cccn2c(=O)c3cc(C(=O)NC4CCCCC4)c(=N)n(Cc4ccccc4)c3nc12,32,8,.,-3,.,-8
COc1ccc(S(=O)(=O)N2CCCCC2)cc1C(C)C,3,0,57,-1,1.3,-14
O=C(/C=C/c1ccc(F)cc1)N1CC[C@@]2(O)CCCC[C@H]2C1,-116,2,6,-2,0.29,-3
Cc1ccccc1OCC(=O)Nc1ccccc1N1CCCCC1,-8,3,89*,1,-0.79,4
Brc1cccc2sc(N3CCCC3)nc12,5,1,3,0,0.18,1
CC1CCN(S(=O)(=O)c2csc(C(=O)Nc3ccccc3)c2)CC1,-7,-3,77*,-5,2.5,0
C=CCn1c2ccccc2c(=O)c2cc(C#Cc3ccsc3)ccc21,.,.,.,.,.,-2
FC(F)(F)c1cc(-c2cccs2)nc(-n2cc(Cl)cn2)n1,-12,0,85*,2,0.62,-80
CCOC(=O)c1cnn(-c2cc(C)nc3c(-c4ccc(Cl)cc4)c(C)nn23)c1N,.,.,84*,.,-0.47,3
COc1cc(-c2nnc(-c3cc(OC)c(OC)c(OC)c3)o2)cc(OC)c1OC,10,2,-24,1,-0.029,-17
CC1CN(c2nnnn2-c2ccccc2)CC(C)O1 (stereo unspecified),-2,-2,-9,-4,2,-8
Cc1nc2c(Br)cc(Br)cc2cc1O,57*,0,81*,-1,-0.27,3
COc1ccccc1C(=O)N/N=C(\C)CC(=O)Nc1ccc2c(c1)OCCO2,2,3,.,-4,.,6
SMILES,B2AR ag,CHOP UPR activ,CHOP inh,XBP1 UPR activ,Dynein transport,pCIP destab
Cc1cc2cccc(C)c2nc1SCC(=O)N(C)c1nc(-c2ccccc2)cs1,1,-2,17,-1,0.79,-12
CN(C)S(=O)(=O)c1ccc(-c2csc(N/N=C/c3ccc(O)cc3)n2)cc1,47*,18,18,-6,-1.8,-6
COc1ccc2cc3c(N)nn(C(=O)c4ccc(F)cc4)c3nc2c1,1,0,67,-1,-0.53,-10
CCCCNc1nc(N)nc(-c2cc(Cl)ccc2O)n1,6,2,77*,-5,1.2,-2
O=C(Nc1ccc(Cl)c(Cl)c1)Nc1nnc(CSc2ccccc2)s1,12,7,77*,7,-0.35,-6
CCCCCCSc1ncc(C#N)c(N)n1,0,2,84*,1,0.055,2
Cc1nn(CC(=O)Nc2ccc(S(=O)(=O)N(C)C)cc2)c(C)c1[N+](=O)[O-],-6,0,36,-2,1.4,4
CC(C)(C)C1CCC(=NNS(=O)(=O)c2ccc(Br)cc2)CC1 (stereo unspecified),3,0,92*,-2,-0.47,0
COc1cc(C(=O)OCC(=O)N2CCN(S(=O)(=O)c3ccc(C)cc3C)CC2)c([N+](=O)[O-])cc1OC,3,.,.,.,.,.
C=CCn1c(SCC(=O)N2CCN(c3ccccc3)CC2)nc2c([nH]c3ccccc32)c1=O,5,21,.,73*,.,-10
Cc1[nH]c2c(ccc3cccnc32)c1C,1,4,24,1,0.016,2
O=C(CN1CCN(c2ccccc2O)CC1)Nc1ccc([N+](=O)[O-])cc1Br,6,3,16,-2,1.8,0
CC(=O)N(C)c1cccc(-c2ccc3nnc(C)n3n2)c1,6,1,.,-1,.,9
CCOC(=O)N1CCN(S(=O)(=O)c2c(C)nc3scc(C)n3c2=O)CC1,1,-2,.,-7,.,10
CC1/C(=C\c2ccc(Cl)cc2)C(=O)C2CC1C2(C)C (stereo unspecified),0,3,76*,-2,-0.93,-12
COC(=O)c1cc(C(=O)c2cccc(Cl)c2Cl)cn1C,1,-2,65,3,-0.43,-17
CCOC(=O)/C(C#N)=C/c1ccc(OC)c(OC)c1,6,-1,16,-1,2.5,-1
NC(=O)Nc1ccc(F)cc1,1,-3,-24,-1,-0.3,7
O=C(COn1nnc2ccc(Cl)cc21)NCc1ccccc1,-1,1,25,-3,0.8,2
c1ccc(Oc2nc3ccccc3n3cccc23)cc1,-13,-1,70*,-4,0.16,-7
O=C(CO/N=C\c1ccccc1)Nc1ccccc1C(=O)N1CCOCC1,-6,0,24,-1,-0.16,-6
Cc1cc(OC(=O)c2cccs2)ccc1C(C)C,3,4,87*,2,0.91,14
O=C1NCCCc2c1oc1ccc(O)cc21,-7,-1,0,-1,0.033,20
COC(=O)c1sc2nc(SCC(=O)N(C)c3ccccc3)n(N)c(=O)c2c1C,-4,-1,-2,1,0.7,-1
